KCNK9 inh = human KCNK9 channel inhibition | Q9NPC2 | HEK293 KCNK9, FluxOR thallium flux fluorescence; hits give low values | B-score at 10 µM | 1.2% of 310,000 active | AID 488922;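 active means ratio B-score over 3 SD below the library mean, with starting fluorescence within 5 SD of its mean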;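 further: negative B-score means less thallium flux so channel inhibition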
Target sequence (Q9NPC2 whole entry, looked up): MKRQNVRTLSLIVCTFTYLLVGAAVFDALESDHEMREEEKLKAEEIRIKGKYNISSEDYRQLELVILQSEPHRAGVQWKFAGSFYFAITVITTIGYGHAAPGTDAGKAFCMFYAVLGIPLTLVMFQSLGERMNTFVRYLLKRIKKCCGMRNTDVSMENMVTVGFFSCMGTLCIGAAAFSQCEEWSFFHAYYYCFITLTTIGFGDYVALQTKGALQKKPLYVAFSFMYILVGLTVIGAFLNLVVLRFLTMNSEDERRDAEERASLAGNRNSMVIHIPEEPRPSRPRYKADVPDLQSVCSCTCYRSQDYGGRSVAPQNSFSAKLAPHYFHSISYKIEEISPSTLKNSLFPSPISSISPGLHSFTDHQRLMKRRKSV
KCC2 mod = modulates chloride dependent transport by human KCC2 | AID 1456 | Q9H2X9 | KCC2 cells, thallium flux FluoZin-2 fluorescence | B-score of Tl+ flux slope (higher = more flux/activation; lower = inhibition) at 10 µM | 2.2% of 190,000 active;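 active means thallium flux slope and its plate-corrected score both differing from the plate sample mean at a set confidence after two filtering rounds, in either direction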;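 further: slope of fluorescence scaled to starting intensity during 10 to 20 s after thallium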
KCNK3 block = human KCNK3 channel inhibition, primary screen; B-score at 10 µM; CHO-KCNK3 thallium flux, FluxOR fluorescence; hits give low values; 0.84% of 340,000 active; AID 602410;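 active means B-score under library mean minus 4 SD, starting fluorescence ratio at most library mean plus 5 SD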;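 further: more negative B-score means stronger inhibition of thallium flux through KCNK3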
hERG protect = compounds protecting human hERG from proarrhythmic drug block; Q12809; 0.51% of 310,000 active; CHO-hERG, FluxOR thallium flux, dofetilide IC70 present; activation (rescue from dofetilide block), less the hit threshold, % at 10 µM;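 active means activation above the mean of controls blocked by dofetilide plus 5 SD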;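 further: thallium influx through hERG after potassium depolarization seen as dye fluorescence rise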
KCNQ1 block = blocks the human KCNQ1 potassium channel; 1.3% of 310,000 active; B-score at 10 µM; CHO-K1 KCNQ1, FluxOR thallium flux fluorescence; hits give high values; AID 2642;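 active means compounds whose thallium flux B-score, printed positive for inhibition, exceeds three library SD while starting fluorescence stays within three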;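 further: channel opened by potassium depolarization with thallium stimulus after 20 min compound exposure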
KCNQ1 act = potentiates or activates the human KCNQ1 potassium channel. B-score at 10 µM. CHO-K1 KCNQ1, thallium flux FluxOR fluorescence; hits give high values. P51787. 0.35% of 310,000 active;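 active means fluorescence ratio B-score, a plate-corrected score, at least three library SD, with initial intensity B-score within 5 SD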
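Medium – assay buffer, equal DMSO in all wells · Material – CHO-K1 cell line with stable KCNQ1 potassium channel expression · Signal – kinetic FluxOR thallium fluorescence, 10-s 1-Hz baseline, 110-s post-stimulus read · Compound – single concentration per compound, DMSO matched to controls · Schedule – 37 °C overnight plating, 90-min dark dye load, 20-min compound pretreatment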
KCNK9 inh conf = human KCNK9 inhibitor confirmation. shares compounds with KCNK9 inh. HEK293 KCNK9 cells, FluxOR thallium flux fluorescence. inhibition, % at 10 µM. 43% of 4,900 active;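 active means thallium signal inhibited by more than 5 SD of the compound-free buffer control wells, on both duplicate plates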;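 further: 0% = assay buffer control wells without compound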
Kir2-1 spec = mouse Kir2.1 off-target activity of KCNK9 modulators; 4% of 4,900 active; AID 492993; shares compounds with KCNK9 inh; inhibition, % at 10 µM; Kir2.1 cells, FluxOR thallium flux fluorescence;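 active means thallium signal drop more than 5 SD beyond the mean of the no-compound control wells, seen in both duplicate plates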;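 further: signal is fluorescence rise after thallium addition divided by baseline fluorescence; plate controls were assay buffer only for no effect and full block by chlorpromazine control for full effect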
KCNK9 uninduced = second check of KCNK9 modulator effects in non-induced HEK293 cells; shares compounds with KCNK9 inh; FluxOR thallium flux; inhibition, % at 10 µM; 40% of 4,900 active; AID 492997;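 active means thallium signal drop beyond 5 SD of the untreated control mean, on both duplicate plates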;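 further: plate controls were buffer only IC0 wells for no effect and SID17386958 at its maximal inhibitory level for full effect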
Active calls of the source: *; i = inactive; . = no result given. Rows were chosen to be rich in hits. Some 4.1% of all compounds tested hit in one or more screens of this group.

SMILES	KCNK9 inh	KCC2 mod	KCNK3 block	hERG protect	KCNQ1 block	KCNQ1 act	KCNK9 inh conf	Kir2-1 spec	KCNK9 uninduced
CC1(C)CC(=O)c2c(O)cc(OCc3ccc(Br)cc3)cc2O1	-8.4*	-0.159	i	-12.1	i	i	73.0%*	i	41.5%*
COc1ccc(OC)c(C(C[N+](=O)[O-])c2c(C)cc3ccccn23)c1 (stereo not drawn)	-17.3*	.	i	-10.3	i	i	58.0%*	i	28.5%*
COc1ccccc1C(=O)NC1CCSc2ccccc21 (stereo not drawn)	i	.	i	-8.2	i	i	.	.	.
CN(CC(=O)Nc1ccccc1Br)CC(=O)Nc1ccccc1-c1ccccc1	.	.	i	.	.	.	.	.	.
Cc1cc(C)c(NC(=O)C2CC(=O)N(C3CCCC3)C2)c(C)c1 (stereo not drawn)	.	.	i	.	.	.	.	.	.
Cc1ccc2cc(/C=C(\C#N)C(N)=O)c(N3CCCCC3)nc2c1	i	-0.931	i	-6.3	i	i	.	.	.
CCc1nc(Nc2cccc(F)c2)c2oc3ccccc3c2n1	i	.	i	-3.3	i	i	.	.	.
CCOc1cc(CN2CCN(c3ccc(C(C)=O)cc3)CC2)ccc1OC	i	-0.0636	i	-12.5	i	i	.	.	.
COc1cccc(C(=O)NC(=S)Nc2ccc3c4c(cccc24)CC3)c1	i	5.01*	i	-5.8	i	i	i	i	i
CC(OC(=O)c1ccc(S(=O)(=O)NCc2ccco2)cc1)C(=O)Nc1ccc(Cl)cn1 (stereo not drawn)	i	0.748	i	-13.1	i	i	.	.	.
Cc1cc(N2CCOCC2)n2nc(-c3cccc(F)c3)cc2n1	i	-0.742	i	-6.1	i	i	.	.	.
CC(=O)NCc1ccc(C(=O)COC(=O)COc2ccc(Cl)c(C)c2)s1	.	.	i	.	.	.	.	.	.
COc1ccc(CN2CCN(C(c3ccc(F)cc3)c3ccc(F)cc3)CC2)c(OC)c1OC	i	.	i	-26.6	i	i	i	i	i
CC(Oc1ccc(Cl)cc1Cl)C(=O)Nc1ccc(S(=O)(=O)Nc2cnc3ccccc3n2)cc1 (stereo not drawn)	i	-0.671	.	-6.7	i	i	i	i	i
CC(C)CNC(=O)c1oc2ccccc2c1COc1ccccc1	i	-0.0269	i	-9.2	i	i	i	i	i
O=C(c1oc2ccccc2c1CSCc1ccccc1)N1CCN(c2ncccn2)CC1	-9.62*	.	i	-13.0	i	i	23.0%*	i	i
COc1cccc(CC2(CO)CCCN(Cc3ccccc3Cl)C2)c1 (stereo not drawn)	i	.	i	-4.7	i	i	.	.	.
Cc1cccc(NC(=S)N(C)C2CCCCC2)c1	i	-0.432	i	-11.3	i	i	.	.	.
CCCC/C=C/C(NC(=O)c1ccc(-c2ccccc2)cc1)c1ccccc1 (stereo not drawn)	i	.	i	-9.5	i	i	.	.	.
COc1ccc([N+](=O)[O-])cc1NC(=O)C(C)Sc1nc(-c2ccccc2)cs1 (stereo not drawn)	-8.13*	-0.0819	i	-13.0	i	i	i	i	31.0%*
Cc1ccnc(NC(=O)CNC(=O)c2ccc3ccccc3c2)c1	i	.	i	-19.1	i	i	.	.	.
COc1c(C)cc(C(=O)C2CCCN(C(=O)c3cc(C)on3)C2)cc1C (stereo not drawn)	i	.	i	-5.5	i	i	.	.	.
Cc1ccnc(Nc2nc(-c3c(C)nc4sccn34)cs2)c1	-16.6*	-0.262	i	-13.9	i	i	40.0%*	i	28.0%*
COc1ccc(NC(=O)c2ccc(-c3ccc([N+](=O)[O-])cc3)o2)cc1OC	-16*	-0.264	i	-8.4	i	i	56.5%*	i	26.5%*
O=C1NN(c2ccccc2)C(=O)/C1=C/c1ccc(Sc2cccc3ccccc23)o1	i	-1.26	i	-10.5	i	i	i	i	i
SMILES	KCNK9 inh	KCC2 mod	KCNK3 block	hERG protect	KCNQ1 block	KCNQ1 act	KCNK9 inh conf	Kir2-1 spec	KCNK9 uninduced
CC1Cc2cc(S(=O)(=O)N3CCCCC3C)ccc2N1C(=O)C1CCC1 (stereo not drawn)	i	.	i	-9.6	i	i	.	.	.
COc1ccc(NC(=O)CN(C)C2=NS(=O)(=O)c3ccccc32)cc1Cl	.	.	i	.	.	.	.	.	.
CCN(CC(=O)Nc1cc(Cl)ccc1C)C(=O)Cc1sc(C)nc1-c1ccc(F)cc1	-9.8*	.	-9.73*	-15.3	i	i	i	i	30.0%*
CC(=O)n1cc(N(C(=O)CCl)c2ccccc2)c2ccccc21	i	0.429	i	-8.9	i	i	.	.	.
COc1ccc(OC)c(-c2csc(N(Cc3ccco3)C(=O)c3cccs3)n2)c1	-12.5*	-0.339	i	-14.2	7*	i	49.0%*	i	43.0%*
CCOC(=O)CCc1c(C)nc(SCc2ccc(C(=O)O)cc2)c(C#N)c1C	i	.	i	-3.1	i	i	.	.	.
CCN1CCN(c2ccc(S(=O)(=O)N3CCCCC3)cc2NC(=O)c2cccc(OC(F)F)c2)CC1	i	.	i	-19.1	i	i	.	.	.
CC1Sc2ccc(C(=O)Nc3ncccc3O)cc2NC1=O (stereo not drawn)	i	.	i	-12.3	i	i	.	.	.
CCOC(=O)c1ccccc1NC(=O)c1c(F)c(F)c(F)c(F)c1F	i	1.33	i	-15.8	i	i	i	i	i
COc1cc(CN2CCCC(N3CCN(c4ccccc4C)CC3)C2)cc(Cl)c1O (stereo not drawn)	i	.	i	-6.6	i	i	i	i	i
Cc1ccc(C)c(CNc2ccc(S(=O)(=O)N3CCCCC3)cc2)c1	.	.	i	.	.	.	.	.	.
CCCc1nc(N2CCOCC2)c(C#N)c2c1CCCC2	i	0.657	i	-9.4	i	i	.	.	.
COc1ccc(NC(=O)CN(C)C(=O)CCCNC(=O)c2ccc(Cl)cc2)cc1	i	.	i	-16.4	i	i	.	.	.

Screens as filed in PubChem BioAssay.
